Laboratory results from ChEMBL document CHEMBL5543163, “Druglike, 18F-labeled PET Tracers Targeting Fibroblast Activation Protein” (J Med Chem, 2024).
Blank lines part the entries; values can stand above or below the compound they belong to.

Assays:
[1] = biological target: T1, Prolyl endopeptidase FAP (Homo sapiens, UniProt Q12884); experiment: Inhibition of FAP (unknown origin) using Z-Gly-Pro-7-amino-4-methylcoumarine as fluorogenic substrate preincubated for 15 mins followed by substrate addition and measured after 15 mins
T1 sequence (Q12884 whole entry): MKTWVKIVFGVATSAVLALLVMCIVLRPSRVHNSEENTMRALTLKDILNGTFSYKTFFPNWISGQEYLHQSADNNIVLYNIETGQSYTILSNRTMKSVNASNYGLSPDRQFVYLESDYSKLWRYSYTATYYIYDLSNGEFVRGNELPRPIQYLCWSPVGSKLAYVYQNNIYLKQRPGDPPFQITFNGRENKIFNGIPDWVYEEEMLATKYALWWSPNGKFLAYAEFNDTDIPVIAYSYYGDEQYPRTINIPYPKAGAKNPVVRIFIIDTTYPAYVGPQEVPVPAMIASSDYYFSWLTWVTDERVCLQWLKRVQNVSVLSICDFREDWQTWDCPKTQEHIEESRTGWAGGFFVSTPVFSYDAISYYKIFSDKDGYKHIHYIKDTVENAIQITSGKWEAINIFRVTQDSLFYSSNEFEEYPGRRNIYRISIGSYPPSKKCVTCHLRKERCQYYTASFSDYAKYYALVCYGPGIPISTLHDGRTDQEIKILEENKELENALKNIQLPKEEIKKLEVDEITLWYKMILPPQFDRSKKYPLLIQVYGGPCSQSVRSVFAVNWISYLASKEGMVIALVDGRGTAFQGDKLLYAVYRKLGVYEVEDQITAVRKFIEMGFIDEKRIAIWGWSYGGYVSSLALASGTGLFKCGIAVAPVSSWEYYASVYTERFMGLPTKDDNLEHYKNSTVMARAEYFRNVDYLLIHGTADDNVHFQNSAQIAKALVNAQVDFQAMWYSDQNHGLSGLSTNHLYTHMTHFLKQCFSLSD

[2] = biological target: Dipeptidyl peptidase 4 (Homo sapiens, UniProt P27487); experiment: Inhibition of DPP4 (unknown origin) using Ala-Pro-paranitroanilide as chromogenic substrate preincubated for 15 mins followed by substrate addition and measured after 15 mins
[3] = biological target: Dipeptidyl peptidase 8 (Homo sapiens, UniProt Q6V1X1); experiment: Inhibition of DPP8 (unknown origin) using Ala-Pro-paranitroanilide as chromogenic substrate preincubated for 15 mins followed by substrate addition and measured after 15 mins
[4] = biological target: T2, Prolyl endopeptidase (Homo sapiens, UniProt P48147); experiment: Inhibition of PREP (unknown origin) using N-succinyl-Gly-Pro-AMC as substrate preincubated for 15 mins followed by substrate addition and measured after 15 mins
T2 sequence (P48147 whole entry): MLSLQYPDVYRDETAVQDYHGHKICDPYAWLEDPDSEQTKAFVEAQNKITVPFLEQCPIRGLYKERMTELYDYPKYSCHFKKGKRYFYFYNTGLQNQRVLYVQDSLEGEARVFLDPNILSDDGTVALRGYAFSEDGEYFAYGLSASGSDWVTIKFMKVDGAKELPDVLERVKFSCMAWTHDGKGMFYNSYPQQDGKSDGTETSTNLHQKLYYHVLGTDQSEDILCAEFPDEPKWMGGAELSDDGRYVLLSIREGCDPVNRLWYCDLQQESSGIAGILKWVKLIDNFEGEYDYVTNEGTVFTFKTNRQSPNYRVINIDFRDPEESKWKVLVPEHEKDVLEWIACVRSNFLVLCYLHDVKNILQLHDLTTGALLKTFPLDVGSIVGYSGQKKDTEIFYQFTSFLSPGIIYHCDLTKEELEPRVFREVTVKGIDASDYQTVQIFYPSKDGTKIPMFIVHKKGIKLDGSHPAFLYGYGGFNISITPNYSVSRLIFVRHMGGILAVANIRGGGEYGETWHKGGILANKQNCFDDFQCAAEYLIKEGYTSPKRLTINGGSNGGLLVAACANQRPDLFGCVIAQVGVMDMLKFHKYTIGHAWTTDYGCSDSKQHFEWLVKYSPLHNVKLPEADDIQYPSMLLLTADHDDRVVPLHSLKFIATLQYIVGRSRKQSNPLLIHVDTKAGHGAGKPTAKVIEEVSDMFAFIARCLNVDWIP

[5] = biological target: Dipeptidyl peptidase 9 (Homo sapiens, UniProt Q86TI2); experiment: Inhibition of DPP9 (unknown origin) using Ala-Pro-paranitroanilide as chromogenic substrate preincubated for 15 mins followed by substrate addition and measured after 15 mins
[6] = biological target: Dipeptidyl peptidase 2 (Homo sapiens, UniProt Q9UHL4); experiment: Inhibition of DPP2 (unknown origin) using Lys-Ala-pNA as substrate preincubated for 15 mins followed by substrate addition and measured after 15 mins
[7] = Drug uptake in tumor of female nude mouse harboring null mutation of CD1 antigen complex xenografted with human HT-29 cells with decreased FAP positive tumor area at 5 to 7.4 MBq, iv measured after 60 mins by immunohistochemistry analysis; type: ADME, organism-based, Neoplasm; details: in vivo, 1 h, dose 5-7.4 MBq
[8] = Drug uptake in bone structures of female nude mouse harboring null mutation of CD1 antigen complex xenografted with human U-87 MG cells at 5 to 7.4 MBq, iv measured after 60 mins by gamma counter analysis; type: ADME, organism-based, Bone element; details: in vivo, 1 h, dose 5-7.4 MBq
[9] = Stability in PBS assessed as compound remaining at 185 kBq measured upto 60 mins by radio-HPLC analysis; type: physicochemical; details: read-out: Stability
Procedure, shortened: (§1)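 Radiotracer was incubated at 37 °C for up to 60 min in PBS (0.01 M, pH 7.4) or in mouse plasma. Samples were deproteinized with an equal volume of cold ACN and centrifuged. The supernatant was analyzed by radio-HPLC with 30 s fractions γ-counted to give the intact fraction. Triplicates.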

[10] = Drug uptake in tumor of female nude mouse harboring null mutation of CD1 antigen complex xenografted with human U-87 MG cells with increased FAP positive tumor area at 5 to 7.4 MBq, iv measured after 60 mins by immunohistochemistry analysis; type: ADME, organism-based, Neoplasm; details: in vivo, 1 h, dose 5-7.4 MBq
[11] = Ratio of drug level in tumor to muscle of female nude mouse harboring null mutation of CD1 antigen complex xenografted with human U-87 MG cells at 5 to 7.4 MBq, iv measured at 60 mins postinjection by gamma counter analysis; type: ADME, organism-based; details: in vivo, 1 h, dose 5-7.4 MBq
Procedure, shortened: (§2)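 Subcutaneous U-87MG xenografts (5×10^6 cells in DPBS, hind flank) were grown in female CD1 nude mice to about 200 mm3. After tail-vein radiotracer injection and a 60 min dynamic PET scan, tissues were harvested at 60 min p.i. and γ-counted (%ID/g). Tumor-to-tissue ratios are means ± SD of individual ratios, n=4 per tracer.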

[12] = Ratio of drug level in tumor to liver of female nude mouse harboring null mutation of CD1 antigen complex xenografted with human U-87 MG cells at 5 to 7.4 MBq, iv measured at 60 mins postinjection by gamma counter analysis; type: ADME, organism-based; details: in vivo, 1 h, dose 5-7.4 MBq; procedure, shortened: as §2
[13] = Ratio of drug level in tumor to small intestine of female nude mouse harboring null mutation of CD1 antigen complex xenografted with human U-87 MG cells at 5 to 7.4 MBq, iv measured at 60 mins postinjection by gamma counter analysis; type: ADME, organism-based; details: in vivo, 1 h, dose 5-7.4 MBq; procedure, shortened: as §2
[14] = Drug uptake in tumor of female nude mouse harboring null mutation of CD1 antigen complex xenografted with human U-87 MG cells at 5 to 7.4 MBq, iv measured at 60 mins by PET/CT analysis; type: ADME, organism-based, Neoplasm; details: in vivo, 1 h, dose 5-7.4 MBq
Procedure, shortened: (§3)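 U-87MG xenografts (5×10^6 cells, subcutaneous flank) were grown in female CD1 nude mice to about 200 mm3. Dynamic whole-body PET over 60 min p.i. was followed by CT. Images were reconstructed with OSEM 3D and expressed as %ID/mL to give time-activity curves. For blocking, the FAP inhibitor (5 mg/kg) was given via the tail vein 30 min before the tracer; n=4.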

[15] = Stability in CD1 mouse plasma assessed as compound remaining at 185 kBq measured upto 60 mins by radio-HPLC analysis; type: ADME, cell-free; details: read-out: Stability; procedure, shortened: as §1
[16] = Stability in PBS assessed as drug degradation at 185 kBq measured upto 60 mins by radio-HPLC analysis; type: physicochemical; details: buffer, 1 h; procedure, shortened: as §1
[17] = Octanol/water partition coefficient, logD of compound at 74 kBq incubated for 2 mins by gamma counter method; type: physicochemical
Procedure, shortened: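 Octanol and PBS phases were mixed and vortexed for 2 min, then centrifuged at 3,000 rpm for 10 min. Aliquots of 0.5 mL from each phase were γ-counted and corrected for mass and density. LogD was taken as log10 of the octanol/PBS radioactivity ratio.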

[18] = Drug uptake in skull of female nude mouse harboring null mutation of CD1 antigen complex xenografted with human U-87 MG cells at 5 to 7.4 MBq, iv measured after 60 mins by gamma counter analysis; type: ADME, organism-based; details: in vivo, 1 h, dose 5-7.4 MBq
[19] = Stability in female nude mouse harboring null mutation of CD1 antigen complex assessed as drug degradation at 5.1 to 7.4 MBq, iv measured at 60 mins by radio-HPLC analysis; type: ADME, organism-based; details: 1 h, dose 5.1-7.4 MBq
Procedure, shortened: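 Female CD1 nude mice received 5.1–7.4 MBq i.v. EDTA blood collected at 15, 30 and 60 min p.i. (n=3 per time point) was centrifuged to plasma, deproteinized with cold ACN and centrifuged. The supernatant was analyzed by radio-HPLC with 30 s fractions γ-counted to give the percent intact tracer.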

[20] = Drug uptake in liver of female nude mouse harboring null mutation of CD1 antigen complex at 5.1 to 7.4 MBq, iv measured after 15 to 60 mins by gamma counter analysis; type: ADME, organism-based; details: in vivo, dose lower 5.1 MBq, time lower 15 min, dose upper 7.4 MBq, time upper 60 min
Procedure, shortened: (§4)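 Female CD1 nude mice, 6–8 weeks old (20–25 g), received the radiotracer through the lateral tail vein. At 15, 30 and 60 min p.i. (n = 3 per time point) blood was drawn by cardiac puncture and the animals were euthanized. Organs were excised, weighed and γ-counted. Uptake is expressed as %ID/g.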

[21] = Drug uptake in urinary bladder of female nude mouse harboring null mutation of CD1 antigen complex assessed as increase in renal excretion at 5.1 to 7.4 MBq, iv measured after 15 to 60 mins by gamma counter analysis; type: ADME, organism-based; details: in vivo, dose lower 5.1 MBq, time lower 15 min, dose upper 7.4 MBq, time upper 60 min; procedure, shortened: as §4
[22] = Drug uptake in kidney of female nude mouse harboring null mutation of CD1 antigen complex assessed as increase in renal excretion at 5.1 to 7.4 MBq, iv measured after 15 to 60 mins by gamma counter analysis; type: ADME, organism-based; details: in vivo, dose lower 5.1 MBq, time lower 15 min, dose upper 7.4 MBq, time upper 60 min; procedure, shortened: as §4
[23] = Stability in CD1 mouse plasma assessed as drug degradation at 185 kBq measured upto 60 mins by radio-HPLC analysis; type: ADME, cell-free; details: 1 h; procedure, shortened: as §1
[24] = Drug uptake in intestine of female nude mouse harboring null mutation of CD1 antigen complex at 5.1 to 7.4 MBq, iv measured after 15 to 60 mins by gamma counter analysis; type: ADME, organism-based; details: in vivo, dose lower 5.1 MBq, time lower 15 min, dose upper 7.4 MBq, time upper 60 min; procedure, shortened: as §4
[25] = Drug uptake in tumor of female nude mouse harboring null mutation of CD1 antigen complex xenografted with human U-87 MG cells at 5 to 7.4 MBq, iv pretreated with (S)-N-(2-(2-cyano-4,4-difluoropyrrolidin-1-yl)-2-oxoethyl)quinoline-4-carboxamide for 30 mins followed by radioligand addition and measured measured after 60 mins by PET/CT analysis; type: ADME, organism-based, Neoplasm; details: in vivo, 1 h, dose 5-7.4 MBq; procedure, shortened: as §3
[26] = Ratio of drug level in tumor to blood of female nude mouse harboring null mutation of CD1 antigen complex xenografted with human U-87 MG cells at 5 to 7.4 MBq, iv measured at 60 mins postinjection by gamma counter analysis; type: ADME, organism-based; details: tumour, 1 h, dose 5-7.4 MBq; procedure, shortened: as §2

Sequence of Dipeptidyl peptidase 4 (P27487 whole entry): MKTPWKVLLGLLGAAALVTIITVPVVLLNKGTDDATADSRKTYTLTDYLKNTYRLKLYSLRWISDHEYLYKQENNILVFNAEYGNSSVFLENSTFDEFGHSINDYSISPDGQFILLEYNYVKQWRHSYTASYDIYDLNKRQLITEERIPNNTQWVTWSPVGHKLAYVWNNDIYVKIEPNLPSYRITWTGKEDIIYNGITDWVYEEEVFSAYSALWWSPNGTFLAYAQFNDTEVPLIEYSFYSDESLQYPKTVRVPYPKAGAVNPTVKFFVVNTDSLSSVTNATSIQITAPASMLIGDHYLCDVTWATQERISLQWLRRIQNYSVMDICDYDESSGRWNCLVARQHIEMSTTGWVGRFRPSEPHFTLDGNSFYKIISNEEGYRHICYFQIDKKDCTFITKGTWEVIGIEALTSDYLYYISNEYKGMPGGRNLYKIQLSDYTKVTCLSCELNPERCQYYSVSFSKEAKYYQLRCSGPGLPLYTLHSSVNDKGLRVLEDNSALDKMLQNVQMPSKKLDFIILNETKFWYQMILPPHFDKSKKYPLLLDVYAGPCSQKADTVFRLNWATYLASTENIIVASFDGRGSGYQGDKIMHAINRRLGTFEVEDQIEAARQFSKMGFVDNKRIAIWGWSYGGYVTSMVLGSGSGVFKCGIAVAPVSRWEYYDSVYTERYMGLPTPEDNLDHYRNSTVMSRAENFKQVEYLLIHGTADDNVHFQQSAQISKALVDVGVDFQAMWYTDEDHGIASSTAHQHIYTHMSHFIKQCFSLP
Sequence of Dipeptidyl peptidase 8 (Q6V1X1 whole entry): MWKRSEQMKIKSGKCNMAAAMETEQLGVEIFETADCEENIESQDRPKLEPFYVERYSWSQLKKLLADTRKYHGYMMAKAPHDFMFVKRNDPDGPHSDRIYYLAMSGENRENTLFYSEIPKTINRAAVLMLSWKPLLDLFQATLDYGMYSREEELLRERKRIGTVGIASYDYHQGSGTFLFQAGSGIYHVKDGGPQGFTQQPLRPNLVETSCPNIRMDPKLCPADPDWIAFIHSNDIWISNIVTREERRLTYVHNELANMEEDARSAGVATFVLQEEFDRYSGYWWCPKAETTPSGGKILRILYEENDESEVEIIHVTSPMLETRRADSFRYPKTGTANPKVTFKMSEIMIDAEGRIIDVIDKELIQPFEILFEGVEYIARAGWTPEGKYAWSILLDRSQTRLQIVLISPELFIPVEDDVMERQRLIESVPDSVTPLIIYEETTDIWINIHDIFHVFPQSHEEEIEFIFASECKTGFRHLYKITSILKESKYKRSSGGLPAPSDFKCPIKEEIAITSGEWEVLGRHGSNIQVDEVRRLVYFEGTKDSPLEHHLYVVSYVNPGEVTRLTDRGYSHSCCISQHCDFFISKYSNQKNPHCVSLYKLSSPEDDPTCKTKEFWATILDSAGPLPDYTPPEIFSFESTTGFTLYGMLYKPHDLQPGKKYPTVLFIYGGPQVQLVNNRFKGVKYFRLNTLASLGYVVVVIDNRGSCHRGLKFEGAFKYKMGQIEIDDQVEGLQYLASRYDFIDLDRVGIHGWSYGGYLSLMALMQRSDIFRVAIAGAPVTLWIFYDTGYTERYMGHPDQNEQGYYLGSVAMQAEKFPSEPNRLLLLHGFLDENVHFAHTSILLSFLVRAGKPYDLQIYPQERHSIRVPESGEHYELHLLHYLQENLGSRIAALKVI
Sequence of Dipeptidyl peptidase 9 (Q86TI2 whole entry): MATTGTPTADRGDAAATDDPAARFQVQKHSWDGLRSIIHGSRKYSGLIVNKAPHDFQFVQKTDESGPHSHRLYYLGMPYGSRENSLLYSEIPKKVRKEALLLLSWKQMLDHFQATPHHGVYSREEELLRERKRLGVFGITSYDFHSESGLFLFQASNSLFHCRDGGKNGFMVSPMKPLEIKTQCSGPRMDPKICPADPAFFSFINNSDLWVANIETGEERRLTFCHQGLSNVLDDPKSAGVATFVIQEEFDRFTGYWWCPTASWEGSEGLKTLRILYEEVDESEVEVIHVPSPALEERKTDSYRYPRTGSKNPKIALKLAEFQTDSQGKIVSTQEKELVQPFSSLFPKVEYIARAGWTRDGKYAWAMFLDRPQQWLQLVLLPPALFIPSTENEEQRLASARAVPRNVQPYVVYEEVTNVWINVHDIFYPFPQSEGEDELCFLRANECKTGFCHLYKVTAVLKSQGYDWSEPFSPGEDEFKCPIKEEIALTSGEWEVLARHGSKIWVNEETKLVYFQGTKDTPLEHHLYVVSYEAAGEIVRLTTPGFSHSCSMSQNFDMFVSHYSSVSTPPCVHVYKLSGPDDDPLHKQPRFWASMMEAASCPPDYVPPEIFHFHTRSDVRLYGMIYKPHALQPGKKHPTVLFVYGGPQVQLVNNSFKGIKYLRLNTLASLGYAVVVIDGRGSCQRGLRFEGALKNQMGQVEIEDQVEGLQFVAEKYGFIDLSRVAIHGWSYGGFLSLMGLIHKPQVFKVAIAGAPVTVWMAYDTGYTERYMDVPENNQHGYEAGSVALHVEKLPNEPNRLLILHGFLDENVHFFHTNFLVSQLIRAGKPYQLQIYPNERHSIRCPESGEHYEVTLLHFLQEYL

IC50 [1]: 0.00177 µM
IC50 [2]: > 10 µM
IC50 [3]: > 10 µM
IC50 [4]: > 10 µM
IC50 [5]: > 10 µM
IC50 [6]: > 10 µM
SMILES: N#C[C@@H]1CC(F)(F)CN1C(=O)CNC(=O)c1ccnc2ccc(OC[C@H](O)[C@@H](O)CF)cc12

IC50 [6]: > 10 µM
SMILES: C[N+](C)(CF)CCCOc1ccc2nccc(C(=O)NCC(=O)N3CC(F)(F)C[C@H]3C#N)c2c1

IC50 [1]: 0.00046 µM
IC50 [2]: > 10 µM
IC50 [3]: > 10 µM
IC50 [4]: > 10 µM
IC50 [5]: > 10 µM
IC50 [6]: > 10 µM
SMILES: CC1(C)O[C@@H](CF)[C@H](COc2ccc3nccc(C(=O)NCC(=O)N4CC(F)(F)C[C@H]4C#N)c3c2)O1

Drug uptake [7]: Not Active
Drug uptake [8]: Active
remaining at 1 h, 185 kBq [9]: > 70%
Drug uptake [10]: Active
Ratio [11]: 3.6
Ratio [12]: 2.37
Ratio [13]: 0.16
Drug uptake [14]: < 3 %ID/ml
remaining at 1 h, 185 kBq [15]: > 70%
Stability [16]: Stable
logD at 2 min [17]: 0.18
Drug uptake [18]: Active
Stability [19]: Unstable
Drug uptake [20]: Active
Drug uptake [21]: Active
Drug uptake [22]: Active
Stability [23]: Stable
Drug uptake [24]: Active
Drug uptake [25]: Not Active
Ratio [26]: 6.58
SMILES: N#C[C@@H]1CC(F)(F)CN1C(=O)CNC(=O)c1ccnc2ccc(OCC(O)C[18F])cc12 (stereo partly drawn)
